Source: ChEMBL document CHEMBL3817796, “Discovery of Novel 15-Lipoxygenase Activators To Shift the Human Arachidonic Acid Metabolic Network toward Inflammation Resolution” (J Med Chem, 2016)
pKd: −log10 of the molar value.

Tests used:
[1] = target: T1, Polyunsaturated fatty acid lipoxygenase ALOX15 (Homo sapiens) (UniProt P16050); assay: Activation of wild-type His6-tagged human 15-LOX expressed in Escherichia coli Rosetta DE3 assessed as 15-HpETE formation at 40 uM pre-incubated for 1 min before arachidonic acid substrate addition by cell free assay
T1 sequence (whole entry): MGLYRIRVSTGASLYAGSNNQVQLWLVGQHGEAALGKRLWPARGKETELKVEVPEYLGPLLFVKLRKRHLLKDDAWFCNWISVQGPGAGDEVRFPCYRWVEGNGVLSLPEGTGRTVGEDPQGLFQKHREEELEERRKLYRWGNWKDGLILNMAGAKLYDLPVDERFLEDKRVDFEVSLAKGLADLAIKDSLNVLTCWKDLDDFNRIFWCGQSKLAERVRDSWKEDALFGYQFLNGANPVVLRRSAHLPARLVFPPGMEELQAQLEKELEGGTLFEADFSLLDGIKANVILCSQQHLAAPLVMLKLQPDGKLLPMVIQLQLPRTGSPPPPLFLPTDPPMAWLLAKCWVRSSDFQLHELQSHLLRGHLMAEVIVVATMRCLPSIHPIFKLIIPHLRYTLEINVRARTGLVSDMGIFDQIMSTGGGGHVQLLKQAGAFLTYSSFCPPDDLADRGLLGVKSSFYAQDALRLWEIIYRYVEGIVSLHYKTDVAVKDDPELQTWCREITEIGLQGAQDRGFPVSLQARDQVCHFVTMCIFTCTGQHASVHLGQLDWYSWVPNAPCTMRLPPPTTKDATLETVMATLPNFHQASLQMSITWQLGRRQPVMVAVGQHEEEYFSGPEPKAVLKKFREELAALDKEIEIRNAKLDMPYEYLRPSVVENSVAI

[2] = target: T2, Polyunsaturated fatty acid lipoxygenase ALOX15 (Homo sapiens, UniProt P16050); assay: Binding affinity to wild-type His6-tagged human 15-LOX expressed in Escherichia coli Rosetta DE3 by SPR assay
T2 sequence (P16050 whole entry): T1 sequence (whole entry)
Procedure, shortened: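 15-LOX amine-coupled to a CM5 chip at 800 RU, 25 °C, in PBS-P pH 7.4. Compound concentrations in 5% DMSO injected serially; regenerated by buffer washing. KD from Hill fit of response units.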

| %max [1] | pKd [2] | SMILES |
| --- | --- | --- |
| 61% | 4.82 | C[n+]1cn(/N=C/c2ccccc2)c2ccccc21 |
| 84% | 5.36 | c1cc2c3c(cccc3c1)-c1n[n+]3cc4ccccn4c3cc1-2 |
